# Compound activity as filed in PubChem BioAssay.
# Cneo AK release: causes C. neoformans cell lysis | adenylate kinase release luminescence, 4 h; normalised: neutral wells 0, clomiphene wells 100 | lysis activity, % at 15 µM | 360,000 tested, 0.2% active | AID 651654;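 active = mean lysis activity across replicates of at least 80%, whatever share of replicates individually reach that level; inactive = mean lysis activity below 80%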
#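 Test system: log-phase Cryptococcus neoformans yeast cells. Input: 5 × 10^6 yeast cells/mL. Medium: fresh YPD growth medium. Doses: single dose. Incubation: static 4 h at 37 °C with compound, 1 h detection. Measured by: luminescent adenylate kinase detection reagent. Read-out: signal increase indicating cell lysis. Benchmarks: Clomiphene.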
# DENV2 CPE: DENV2-induced cell death inhibition. DENV2-infected cells, cytopathic effect rescue, plate reader. CPE inhibition, % at 9.99 µM. 350,000 tested, 1.7% active; in the data active = CPE inhibition above about 20%, passing the limit was not always enough; inconclusive = no clear call, values can overlap the other calls; tested in BHK-21 cells;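 note: 0% = median of neutral control wells and 100% = median of positive control wells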
# miR-122 sensor: miR-122 inhibition in Huh7 cells. Huh7 miR-122 Renilla luciferase sensor, 48 h; neutral wells = 0, positive control = 100. activation (reporter increase), % at 12.5 µM. 340,000 tested, 0.3% active. AID 602342;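 active = mean replicate activation score at least 90 and every replicate individually at or above 90; inconclusive = only one of the two criteria met; inactive = neither criterion met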;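 note: higher luciferase means less miR-122 activity so hits act as miR-122 inhibitors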
# E-selectin induc: E-selectin induction on HUVECs. HUVEC E-selectin immunofluorescence imaging; normalized: neutral wells 0, TNF-alpha wells 100. activation, % at 7.58 µM. 260,000 tested, 0.37% active;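 active = mean E-selectin-positive cell signal at least 10% of the positive control, reached in at least 60% of replicates, without over 20% cell loss; inconclusive = no rule given, readout overlaps actives, possibly toxicity-flagged; inactive = the rest, including those meeting only one limit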
# Target sequence (P16581 whole entry, looked up): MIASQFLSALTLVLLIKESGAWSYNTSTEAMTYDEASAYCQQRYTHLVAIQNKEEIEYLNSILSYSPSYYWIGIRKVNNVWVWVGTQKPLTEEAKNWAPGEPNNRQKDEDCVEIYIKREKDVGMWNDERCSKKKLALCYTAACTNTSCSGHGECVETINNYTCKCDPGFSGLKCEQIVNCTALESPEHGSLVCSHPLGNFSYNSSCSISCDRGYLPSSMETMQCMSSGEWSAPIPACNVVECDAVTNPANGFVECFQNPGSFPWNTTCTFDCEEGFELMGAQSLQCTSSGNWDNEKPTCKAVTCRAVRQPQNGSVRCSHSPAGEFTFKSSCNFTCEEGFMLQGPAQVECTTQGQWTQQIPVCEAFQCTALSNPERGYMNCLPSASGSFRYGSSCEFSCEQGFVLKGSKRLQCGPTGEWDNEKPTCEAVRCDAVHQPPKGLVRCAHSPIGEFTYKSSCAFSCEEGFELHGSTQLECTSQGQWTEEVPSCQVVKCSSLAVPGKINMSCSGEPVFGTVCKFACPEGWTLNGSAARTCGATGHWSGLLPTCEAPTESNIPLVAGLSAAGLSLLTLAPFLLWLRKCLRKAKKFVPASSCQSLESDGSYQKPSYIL
#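 System: HUVEC, human umbilical vein endothelial cells; quantity: 3,000 cells/well; buffer or medium: EGM-2 medium, gelatin-coated wells; dosing: single-point compound dose; detection: immunofluorescence imaging; evaluation: % PE-positive cells; benchmarks: TNF-alpha, DMSO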
# Ecoli rRNA inh: inhibits bacterial ribosomal RNA function over humanized ribosomes | E. coli WT GFP vs humanized-ribosome RFP mutants, fluorescence, 24 h; hits give low values; DMSO median 0, no signal -100 | GFP signal change (wild-type ribosome), % (concentration not given with the values) | 350,000 tested, 1.6% active | AID 720706;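 active = significant combined selectivity score with lowered wild-type GFP, culture density cut under 30%, mutant RFP and density less affected; inactive = any of these conditions unmet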
# AID977621: wild-type E. coli growth inhibition versus H69 humanized strain – H69 mutant RFP, wild-type GFP, cherry-pick, dose response; shares compounds with Ecoli rRNA inh; fluorescence, 24 h; activity change, negative = inhibition at 50 µM; 1,900 tested, under 10 active;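 active = Wild-type ribosome reporter drop at least double the humanized mutant ribosome reporter drop, growth loss under a set limit; inconclusive = no clear call, values can overlap the other calls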;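 note: wild-type GFP and H69 mutant RFP strains grown together 50/50 in each well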
# AID977628: growth of wild-type and h24-humanized E. coli strains – h24 mutant RFP vs wild-type GFP, cherry-pick, dose response | shares compounds with Ecoli rRNA inh | E. coli WT GFP strain growth, fluorescence, 24 h | activity change, negative = inhibition at 50 µM | 1,900 tested, under 10 active | AID 977628;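 active = compound lowering the normal-ribosome reporter at least twice as much as the humanized-ribosome reporter, growth loss under a set limit; inconclusive = no clear call, values can overlap the other calls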;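 note: wild-type GFP and h24 humanized RFP strains co-cultured 1 to 1 per well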
# * hit, by the source's call; u = inconclusive; x = no result shown; [ ] = another dose, or the depositor's remark. Compounds with a hit are over-represented: about 3.1% of the library has one in this group of screens.
SMILES,Cneo AK release,DENV2 CPE,miR-122 sensor,E-selectin induc,Ecoli rRNA inh,AID977621,AID977628
C[C@H](CO)N1C[C@H](C)[C@@H](CN(C)C(=O)Nc2ccccc2)OCCCC[C@H](C)Oc2ccc(NC(=O)Nc3ccc(C(F)(F)F)cc3)cc2C1=O,x,x,x,x,1,x,x
NC(=O)c1cc(NC(=O)c2cc(Br)c(Br)s2)cc(C(N)=O)c1,x,9,x,x,-24*,x,u
C[C@@H]1CCCCO[C@H](CN(C)C(=O)CCCN(C)C)[C@@H](C)CN([C@H](C)CO)C(=O)c2cc(NC(=O)Nc3cccc4ccccc34)ccc2O1,-2,-5,11[16.7 µM],0,-1,u,8.2
Cc1cc(NCc2ccccn2)n2nc(C)c(-c3ccccc3)c2n1,x,-13,x,3,-47*,-4.5,u
O=C(Nc1cccc(Cl)c1)N1C[C@H]2[C@@H](c3ccccc31)[C@@H](CO)N2C(=O)c1ccncc1,-3,0,-14[16.7 µM],0,-23*,x,u
CCN1[C@@H]2c3ccc(C4=CCCC4)c(=O)n3C[C@@H]2[C@@H](CO)[C@@H]1C(=O)NCCCN(C)C,x,11,x,0,-1,x,x
Oc1cc(NCc2ccc(F)cc2)cc2cccnc12,-1,-8,-11,0,3,x,x
COc1cccc(NC(=O)N(C)C[C@H]2Oc3ncc(C#Cc4cccnc4)cc3C(=O)N([C@H](C)CO)C[C@H]2C)c1,-1,0,-5[16.7 µM],x,-39*,-12,8.5
Cc1cc(-c2ccc(C)c(S(=O)(=O)NCC3CCN(Cc4ccccc4F)CC3)c2)on1,-1,-5,36,0,-16*,-9,-6.6
Cc1ccc(NC(=O)C2CCCN(c3ncnc4c3nc3n4CCCCC3)C2)cc1Cl (stereo not drawn),0,10,4,x,-18*,-0.089,u
CCOc1ccc(C2=Nc3ccccc3C(c3ccc(N4CCOCC4)cc3)=NN2)cc1,1,x,-19,x,x,x,x
Cc1cccc(N2Cc3ccc(Br)cc3C2)c1,x,-5,x,x,-21*,-10,-3.8
S=c1nc(-c2cc(Cl)cc(Cl)c2)[nH][nH]1,x,-1,x,x,-17*,-14,u
O=S(=O)(N[C@H]1CC[C@@H](CCn2cc(C3(O)CCCC3)nn2)O[C@@H]1CO)c1ccc(F)cc1,-4,16,x,1,1,x,x
CO[C@H]1CN(C)C(=O)c2ccc(NC(C)=O)cc2OC[C@H](C)N(Cc2ccccc2C(=O)O)C[C@@H]1C,x,-4,x,0,2,x,x
CCCCCOCC1CC(C/C(C)=N/NC(N)=S)C(=O)O1 (stereo not drawn),x,-13,x,x,15,x,x
S=C(Nc1ccc(Cl)cc1)N(CCCN1CCOCC1)Cc1cccs1,4,8,9,1,7,x,x
C=CCN(c1ccccc1)S(=O)(=O)c1ccc(Cl)c(C(=O)OCC(=O)NCCCN2CCCC2=O)c1,-7,1,-5,8,-23*,1.1,x
CCOc1ccc2[nH]c3c(NCCN(C)C)ncnc3c2c1,2,0,-11,1,-13*,-2.4,u
O=C(O)c1cccnc1SCc1ccccc1Cl,0,1,9,5,-22*,-9.8,x
CNC(=S)N1CCc2cc(OC)c(OC)cc2C1COc1ccc(F)cc1 (stereo not drawn),x,-2,x,x,-4,x,x
C[C@H](CO)N1C[C@H](C)[C@@H](CN(C)C)Oc2cc(C3=CCCCC3)ccc2S1(=O)=O,x,x,10[16.7 µM],-1,-2,x,x
